Measurements reported in article PMC11370551 (bioRxiv, 2024).

Experiments:
Format in all cases: in vivo, mouse
female WT Swiss mice [1] = experiment: Safety profile and MTD in female WT Swiss mice; conditions: SC
Procedure, shortened: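 A GLP-1 receptor agonist was injected subcutaneously into WT mice at 0.5 (~5 nmol), 3 (~30 nmol) or 10 mg/kg (~100 nmol) to check tolerability before the painting studies.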

female WT Swiss mice [2] = experiment: Ip-GTT in WT Swiss mice; conditions: 6 days ([…]) after single SC 10 mg/kg; glucose 2 g/kg IP; naïve 21,354 ± 431
Procedure, shortened: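 Female WT Swiss mice got a single subcutaneous injection of test compound at 10 mg/kg (~25 nmol). […] AUCs were compared by non-parametric t-tests.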

Lepob/ob obese mice [3] = experiment: Efficacy in obese Lepob/ob mice after SC injection
Procedure, shortened: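 Obese Lepob/ob mice (n = 6 per compound; 3 males, 3 females) got a single subcutaneous 10 mg/kg injection. Untreated non-obese C57BL/6J mice (3 males, 3 females) gave healthy baselines. Body weight was tracked as % change from Day 0. Blood glucose was read after 6 h fasting. IP glucose tolerance: 2 g/kg after 5–6 h fast. ITT: insulin 2.5 IU/kg at 240 h, AUC0–90 min, k-ITT. Analysis: two-way ANOVA and multiparametric t-tests.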

Lepob/ob obese mice [4] = experiment: Efficacy in obese Lepob/ob mice after IP injection; conditions: single IP 10 mg/kg
Procedure, shortened: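 Obese Lepob/ob mice got a single intraperitoneal 10 mg/kg injection of test compound; the other arm of the route comparison was subcutaneous. Body weight was tracked as % change from Day 0. Fasting blood glucose was measured. Insulin response was assessed 10 days post-injection.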

## Semaglutide
Female WT Swiss mice [1]; WT mice, doses 0.5, 3, 10 mg/kg
  dose from which hypoglycemia was observed: ≥ 0.5 mg/kg
Female WT Swiss mice [1]; female WT Swiss mice
  MTD (maximum tolerated dose among the assessed range): 10 mg/kg
Female WT Swiss mice [2]
  Ip-GTT AUC0–120min: 21,282 ± 795
Lepob/ob obese mice [3]; for 3 days after single SC 10 mg/kg (~170 nmol), n = 6
  body weight loss: about 8.3 ± 0.5%
Lepob/ob obese mice [3]; single SC 10 mg/kg
  duration of significant body weight loss: 3 days
Lepob/ob obese mice [3]; single SC 10 mg/kg, both sexes combined
  duration of blood glucose down-regulation: up to 10 days
Lepob/ob obese mice [4]
  duration of sustained body weight loss: up to 7 days
Lepob/ob obese mice [4]; 240 h p.i.
  fasting blood glucose lowering after 10 days: no more efficacy
